Experimental data published in the EternaBench riboswitch data.

Tested on: MS2 coat protein
Test: apparent Kd, MS2 coat protein; higher = weaker binding; RNA-MaP array; FMN 200 µM where present
Summary of the method: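 Designs were transcribed by stalled E. coli RNA polymerase on Illumina sequencing-chip clusters. They were titrated with SNAP-549-labelled MS2 coat protein from 0.7 or 1.5 nM, doubling to 3 µM, in 100 mM Tris-HCl pH 7.5, 80 mM KCl, 4 mM MgCl2, BSA, DTT, yeast tRNA and Tween-20, without and then with constant ligand. The apparent Kd is the median of filtered per-cluster fits after normalisation of green signal to red-channel RNA signal and control-cluster median Fmax.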

[1] = designed as: OFF switch for flavin mononucleotide, no ligand
[2] = ligand present: flavin mononucleotide, designed as: OFF switch for flavin mononucleotide
[3] = designed as: ON switch for flavin mononucleotide, no ligand
[4] = ligand present: flavin mononucleotide, designed as: ON switch for flavin mononucleotide

Sequence	apparent Kd [1] [nM]	apparent Kd [2] [nM]	apparent Kd [3] [nM]	apparent Kd [4] [nM]
GGAUAGGACAGAGGAUAUACCGAUAGGAGAUACUAUCGACUAUUCCUCACAUGAGGAUCACCCAUGUAGAAGGCUGUCCUAUCG	16.9	58.1	–	–
ACGACGAAAGUCGAACGAUGUACGAGAAGGACAUGAGGAUCACCCAUGUUAUCUGUUAUAGACAUGUAGGAUAUCGUACAUCGA	8.25	26.8	–	–
GGACAGGACAGAGGAUAUACGUGCUAGAGAUACUAGCAAAAUUUCCUCACAUGAGGAUCACCCAUGUAGAAGGCUGUCCUAUCG	7.39	123	–	–
AUUACAUGAGGAUCACCCAUGUACAGCACGUUUCAAUACAGUGAGGAUAUACGAAAUGUAGGAACGUAGAAGGCACUGGGUGCA	–	–	265	68.1
AGAGAGAGCACAGGAUAUCCGCGCACAUGUAGCGGAGAAGGGUGACCUUUUUGCACAUGAGGAUCACCCAUGUCCAGCACCACA	–	–	39.7	21.7
UUCCUGUCAGGAUAUGACUAGAUGCACGUUAGUGUGUUUACUUAGAAGGGACAUGAGGAUCACCCAUGUAUUCC	26.2	24.3	–	–
ACAUGAGGAUCACCCAUGUAUUCAUAGGAUAUACUACAUGAGUUUCAUUCAUGUAAACUUGUAUUGUAGAAGGAUGUUACAUGU	16.4	19.2	–	–
GUAUAUAGUGUGAGGAUAUGCUGGUCCUUGGAUCAGCAGAAGGCACAUGAGGAUCACCCAUGUAGUUAAAUAUG	26.8	100	–	–
UGUCAAGCAGGAUAUGCACGUAAUAACAUGAGGAUCACCCAUGUGACCGAUUUAUAUUUUGCAGAAGGGCUUGUUU	79.7	78.2	–	–
UGUGUGUGGGCAGGAUAUGCAUGAAUAUAUAUGAUGUAGUGUGAUGUAACAUGAGGAUCACCCAUGUAGAAGGGCCGGUGUAUG	145	234	–	–
UAAAAGACUAGUAUGGUAACGAUCACAUGAGGAUCACCCAUGUAGGAUAUGAGCAGAAAAUCUGCUCAGAAGGACAUGCUAGUC	5.8	9.08	–	–
AUUAUAAAGGUAGGAUAUAGUAUUAUAAUUAAAUUAGAAGGAUCUCACAUGAGGAUCACCCAUGUAAGAGGAUCACCCAUGUAU	9.64	9.62	–	–
CGGUCGAUAUCAGGAUAUCGUUUAAUUACAUGAGGAUCACCCAUGUUGACAAGGAAUAUAACUUGCGAGAAGGGAUUACGAUCG	–	–	9.33	6.47
GCCAUCGCAUGAGGAUAUGCUCCGGUUUCCGGAGCAGAAGGCAUGUCGUAAGACAUGAGGAUCACCCAUGUAGUCAAGAUGGCA	–	–	912	41.5
UUGAAUUUAAACAUGAGGAUCACCCAUGUGUCAUAGUUGAUAUAGGAUAUGCUUAUACUUUGAAAGCAGAAGGAUGACGAUACU	–	–	26.3	11.9
GCCAUCGCAUGAGGAUAUGCUCCGGUUUCCGGAGCAGAAGGCGUGUCAUUAGACAUGAGGAUCACCCAUGUAGUUAAGAUGGCA	–	–	489	21.3
UUCGUGCAGCUUUGCUGUACGCGUACAUGAGGAUCACCCAUGUAGGAUAUGGUACGCUUUGUGUGCUAGAAGGAUAUGGAGAGG	18.8	18.6	–	–
GACUGCUGAGGAUAUACAUGAGGAUCACCCAUGUGCUUCAGUAUCGAAAGAUACAUUGGUAGAAGGUAGUAGUC	11.8	20.8	–	–
AGUAUGUACGCAGGAUAUACAUGAGGAUCACCCAUGUGGAACAGUGUAGUGCUAGUUGAUCCUCAGUAGAAGGGCGGUCGAAUA	62.5	91.6	–	–
CAAUCUCAGAUAGGAUAUAUAGGAUAACUUAAGACCUAACAUGAGGAUCACCCAUGUGAUUAUUCGUAGAAGGAUCAUUGAACU	–	–	226	244
AAUAACAGAGGAUAUACUGUUUUAUGUGUUUAUUGUUUUAAACAUGAGGAUCACCCAUGUAGAAGGCUGAGUAA	38.9	39	–	–
ACCUUACAUGAGGAUCACCCAUGUCAGGAUAUCUCGGGCGGCUGAGGACCAGCCGCCCAGAGAAGGGACGAGGA	14.7	15.3	–	–
CUGUCGAUAUCAGGAUAUCGUUUACAUACAUGAGGAUCACCCAUGUAGAUGAUCAGCCUAAUAUACGAGAAGGGAUAACGAUAG	–	–	10.2	9.04
AAUAUGAGCUGGUAUAUAAACCUCACAUGAGGAUCACCCAUGUAGGAUAUCAGCACGAUAAGUGCUGAGAAGGACAUCCAGCUC	15.4	17.8	–	–
GGAUCGUAUGUCAGGAUAUACCACUGGAUACAGUGGUAGAAGGGACAUGAGGAUCACCCAUGUUCUAUCGAUCC	15.9	20.4	–	–
GGCGGAGACGUUAACAUGAGGAUCACCCAUGUCGAAGGAGAUGAGGAUAUCGCAUACGAUGUAUGUGAGAAGGCAUGGUCUGCC	–	–	30	10.6
CUUCUGUGAGGAUAUUGACCAGUAGCUGACCUAGUACUGGAUGAGAAGGCACAUGAGGAUCACCCAUGUGGCAC	19.5	104	–	–
GGGUCAACAUGAGGAUCACCCAUGUAGGAUAUCGCUAUUGUAAUCAUGAAACAUGAUUACAAUAGCGAGAAGGACAUAUGCGGG	42	74.1	–	–

Sequence	apparent Kd [1] [nM]	apparent Kd [2] [nM]	apparent Kd [3] [nM]	apparent Kd [4] [nM]
GGAUCCAUCACAGGAUAUGCUGGACUUUGUCCAGCAGAAGGGUGAACAUGAGGAUCACCCAUGUAAAAGGAUCCUAUAUUUAAU	–	–	124	24.9
AGAUGGUGAUGUUAUCUUCGUCGGACAUGAGGAUCACCCAUGUAGGAUAUGCUACUAAAAUAGUAGCAGAAGGACAUGUAUCUU	104	1030	–	–
UUGGACGUCGUAGGAUGUGUAGGAUAUUCCUACAUGAGGAUCACCCAUGUUGACAUGGAAGAAGGACAGAAGGACGAUGUCCAU	–	–	386	12.9
GAUAGAGAGCAGGAUAUCUUAGAAAUGUAUUAUAGAGAAGGGCUCACAUGAGGAUCACCCAUGUGGUCCUAGAU	16.4	108	–	–
GCUGUAUAUGAGAAGGCGAUCAUGAAACAUGAUCGAGGAUAUCAUGUAAACAUGAGGAUCACCCAUGUAUGGGUAUUAAGCAGC	–	–	280	46.6
GCCUUAUCGGUCAGGAUAUACAUUUGUUAGUUGUUGUAGAAGGGACAUGAGGAUCACCCAUGUACAUUACAUUG	22.4	40.3	–	–
UGUCGGAGCAGAGGAUAUUACAUGAGGAUCACCCAUGUAUGAACCAGUAGCUGGAAACAGCAAUGUAAGAAGGCUGCUCCGACA	10.9	91.3	–	–
CGGCGCUGUCGAGAGGAUAUGCGGUGAUGGACAUGAGGAUCACCCAUGUUAGCGAUAGCAUCACGGUAGAAGGCUCUUACGCCUG	–	–	378	174
GCACUGACAGGAUAUACAUGAGGAUCACCCAUGUGACCCUUACAGUACUCGCGUACUGGUAGAAGGGUCUGUGC	–	140	–	–
UGGUACUAGGGAGGAUAUGGGAAGAUACAUGAGGAUCACCCAUGUUUAAGAAUGCUGAGAGGCAACUAGAAGGCCCUAGUACCU	–	–	439	20.9
UUAUUACGAGGAUAUCGUUUUUAUCACAUGAGGAUCACCCAUGUUGUUUAUGUUUCGUUUCGAGAAGGCGUUUGUU	27.6	19.9	–	–
UAUAUAUAGUAAGGAUAUGUAUUUAGUUUAUAAACAGAAGGUACUGACAUGAGGAUCACCCAUGUUUUAGUGUGGGCAUGUAGA	87.7	127	–	–
UUAAAUCAUGUAGGAUAUGCAUGGCGAAGCUACGCAGAAGGACAUGAGGAUCACCCAUGUUAUAGCUACCAAGUAAGGUGGCAA	77.9	236	–	–
UUGGUUGUCGUAGGAUAUGGAGGAGAUUCCUACAUGAGGAUCACCCAUGUUCGCAUGGAAGAAGGCCAGAAGGACGAUGACCAU	–	–	80.5	62
AUAUGGGCCCAGAAGGUGCCAGCGAGAGCUGCACAUGAGGAUCACCCAUGUUGUCGGUGACGACGCAAGGAUAUGGGCCCAUAU	–	–	22.1	6.26
AACUUCCCGUCAGGAUAUCGCCGUAGGUCCUCGGGUCUCGCCGUCAUACAUGAGGAUCACCCAUGUGAGAAGGGACGGGAUUCA	21.8	117	–	–
AGUAAGAUGCAGAAGGUGUUAGCUAGAGCUACGACAUGAGGAUCACCCAUGUACUAGAAACAGUACAAGGAUAUGCAUCUUACU	–	–	18.4	6.43
AUGCCUUAUGUAGGAUAUGCAUAGAGUUGCUAUGCAGAAGGACAUGAGGAUCACCCAUGUAUGUAUACCUUACAUAUCUGGCAU	8.34	30.8	–	–
UUACUUGUGCAGAAGGGCAUUGAAUUAGGUUUUUAGGUUGAUCAGAAAUGCAGGAUAUGUUAAACAUGAGGAUCACCCAUGUAC	–	–	66.9	13.9
UAUCUGUGAGGAUAUCCGGGCCCGGGCGAAAGCCCGGGCCCGGAGAAGGCACAUGAGGAUCACCCAUGUGACCU	14.8	19.1	–	–
GCGUAAUUGAUCCUAUUUACCAACAUGAGGAUCACCCAUGUGCAGGAUAUGCUAAAGAUAGAUAAGCAGAAGGGCAUUUACCGC	47	211	–	–
AAGGAGUCAGGAUAUGCUGCUCGUCACUUGCGUGAUGAGUAGCAGAAGGGACAUGAGGAUCACCCAUGUAAAGA	51.2	61.4	–	–
UAUAUAUAGUAAGGAUAUGUAUAUAGUUUAUAAACAGAAGGUACUGACAUGAGGAUCACCCAUGUUUUAGUGUGGGCAUGUAGA	77.9	99.5	–	–
UAUAUAUAGUAAGGAUAUGUAAUUAUUCUAUAAACAGAAGGUACUGACAUGAGGAUCACCCAUGUUUUAGUGUGGGCAUGUAGA	43.4	46	–	–
UUGGAGUACGUAGGAUAUGUAGGAUAUUCCUACAUGAGGAUCACCCAUGUAUGAAUGGAAGAAGGACAGAAGGACGUGCUCCAU	–	–	19.8	13.9
AUAUAUACAAAGUUACAUGAGGAUCACCCAUGUUUAUUGGGAAGAAGGGUAACAUUAUUAGAUGUAUAGGAUAUUUCACGAUUG	–	–	513	320
CCAUCAGCGAACGAUACGAAUGGACAUGAGGAUCACCCAUGUAGAAGGACAGGAGAAUAACGGCUGUAGGAUAUACAUUUAGUG	40.3	31.2	–	–
